High-throughput results deposited in PubChem BioAssay by Broad Institute.
FN deposition inh = fibronectin deposition inhibition; 350,000 tested, 0.086% active; AH1F fibroblasts, Alexa488-fibronectin deposition fluorescence, overnight; inhibition, % at 12.6 µM; AID 743247;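 active = mean inhibition across replicates of 30% or more, regardless of how many single replicates reach that level; inconclusive = mean under 30% yet at least half of replicates reach 30%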;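 also: positive control wells lacked labelled fibronectin entirely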
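Assay system: AH1F fibroblast monolayer, labelled fibronectin deposition. Amount: 10000 cells per well. Also added: labelled fibronectin 24 nM. Compound: single-point pinned compound. Incubation: cell attachment 1 h, compound and FN exposure overnight. Detection: fluorescence after three HBSS washes, excitation 485 nm, emission 525 nm. Read-out: inhibition of fibronectin deposition signal.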
FGF22 binding = binders of recombinant human FGF22 by thermal shift; 340,000 tested, 1.5% active; activity (Tm shift, normalised), % at 9.99 µM; SYPRO orange fluorescence; percent of sucrose octasulfate shift, DMSO zero; AID 651658; Q9HCT0;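 active = mean Tm shift, scaled 0 neutral to 100 positive control, at about 1.3% or above, every replicate too, limit read from the data; inconclusive = no clear call, values can overlap the other calls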
Target sequence (Q9HCT0 whole entry, looked up): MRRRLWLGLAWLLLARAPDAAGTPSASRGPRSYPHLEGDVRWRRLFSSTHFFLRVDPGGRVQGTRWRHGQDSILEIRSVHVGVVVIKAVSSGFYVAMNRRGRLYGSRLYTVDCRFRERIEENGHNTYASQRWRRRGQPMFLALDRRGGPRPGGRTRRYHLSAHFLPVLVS
DENV2 CPE rescue = DENV2-induced cell death inhibition; DENV2-infected cells, cytopathic effect rescue, plate reader; CPE inhibition, % at 9.99 µM; 350,000 tested, 1.7% active; AID 651640; in the data active = CPE inhibition above about 20%, passing the limit was not always enough; inconclusive = no clear call, values can overlap the other calls; tested in BHK-21 cells;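 also: 0% = median of neutral control wells and 100% = median of positive control wells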
ARNT-TACC3 inh = ARNT/TACC3 interaction disruption; Q9Y6A5; AlphaScreen His-ARNT PAS-B/GST-TACC3 binding, luminescence; TACC3 fragment carries E629A point mutation; inhibition, % at 9.99 µM; 390,000 tested, 0.66% active;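 active = mean inhibition of replicates at least 50% and at least half of replicates each reaching 50%; inconclusive = half or more replicates reach 50% but mean below 50%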;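 also: 0% = complete ARNT plus TACC3 wells and 100% = ARNT alone without TACC3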
SIRT5 inh = inhibitors of human sirtuin-5 desuccinylase; Q9NXA8; Purified SirT5, succinyl-peptide AMC, trypsin-coupled fluorescence; inhibition, % at 15 µM; 330,000 tested, 1.1% active; AID 652115; in the data active = inhibition above about 15%; inconclusive = no clear call, values can overlap the other calls
Target sequence (Q9NXA8 whole entry, looked up): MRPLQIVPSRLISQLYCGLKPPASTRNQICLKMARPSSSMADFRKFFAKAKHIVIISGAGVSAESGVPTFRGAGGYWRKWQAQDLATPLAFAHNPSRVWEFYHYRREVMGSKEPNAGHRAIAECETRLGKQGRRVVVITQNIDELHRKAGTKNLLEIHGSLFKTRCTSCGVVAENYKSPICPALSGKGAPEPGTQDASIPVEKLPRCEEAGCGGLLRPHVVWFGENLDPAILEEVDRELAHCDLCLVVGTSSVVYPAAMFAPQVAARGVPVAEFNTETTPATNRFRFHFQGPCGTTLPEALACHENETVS
Xi reactivation = reactivates the inactive X chromosome in mouse fibroblasts; 360,000 tested, 0.055% active; activation, % at 7.58 µM; XiGFP mouse fibroblasts, % GFP-positive cells imaging, 3 d; cells co-treated with 5-aza-dC sensitizer; scaled so ellipticine positive control = 100%;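 active = mean normalized replicate activation at least 10% and every replicate at or above 10%; inconclusive = only one of the two criteria met; inactive = mean below 10% and not all replicates reach 10%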;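 also: 0% = median of on-plate neutral control wells and 100% = ellipticine 6 µM median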
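System: 68-5-11 XiGFP fibroblast line | Buffer or medium: DMEM containing 5-aza-dC | Compound: Single point | Times: Compounds 3 days, fix/stain 15 min at room temperature | Benchmarks: Positive control ellipticine, 6 µM final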
AlphaScreen ctr = interferes with AlphaScreen signal, flagging false ARNT-TACC3 hits; shares compounds with ARNT-TACC3 inh; His-ARNT PASB-GST AlphaScreen artifact counter-screen, luminescence; AC50, µM (titrated, usually from 68 µM), for inactives: top-dose activity change, negative = signal decrease; 1,200 tested, 50% active; AID 651705;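 active = every separate test run was called active for a drop in luminescence, with AC50 within twice the top valid dose, actives reach about 71 µM in these data; inconclusive = the separate test runs disagree in their calls; inactive = all runs inactive, including signal change in the wrong direction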
* = called active by the depositor; ? = inconclusive; nt = no result shown; + = active, no number; [ ] = dose if it differs, or a comment. Rows were chosen to be rich in hits. Some 3.8% of all compounds tested hit in one or more screens of this group.

SMILES	FN deposition inh	FGF22 binding	DENV2 CPE rescue	ARNT-TACC3 inh	SIRT5 inh	Xi reactivation	AlphaScreen ctr
C[C@@H]1CN(C)C(=O)Cc2cc(NS(C)(=O)=O)ccc2O[C@H]1CN(C)S(C)(=O)=O	-17.9	nt	nt	nt	nt	0.4	nt
CCc1c(C)sc(NC(=O)C2CC(c3c(F)cccc3Cl)=NO2)c1C#N (configuration not stated)	4.7	0.0	0.2	+	-0.6	-0.1	2.9%
Cc1ccc(C)c(S(=O)(=O)N2CCN(Cc3ccc(O)c4ncccc34)CC2)c1	-1.9	0.0	nt	54.3*	8.3	0.0	17.3µM*
C[C@@H]1CN([C@H](C)CO)C(=O)c2cc(NC(=O)Nc3ccc(C(F)(F)F)cc3)ccc2O[C@@H](C)CCCCO[C@@H]1CN(C)Cc1ccc2c(c1)OCO2	4.5	-0.9	-33.4	56.4*	-1.9	0.0	25.5µM*
CC(Oc1cccc(Cl)c1)C(=O)Nc1nc(-c2ccccn2)cs1 (configuration not stated)	13.5	0.1	4.5	53.3*	0.1	0.0	-17.9%
O=C(Nc1nc(-c2ccccn2)cs1)c1ccc(Cl)s1	-1.6	-0.2	-6.9	58.8*	nt	-0.2	28.1µM*
Cc1ccc(S(=O)(=O)N(C)C[C@@H]2Oc3ccc(NC(=O)Nc4ccccc4)cc3CC(=O)N([C@@H](C)CO)C[C@@H]2C)cc1	nt	-0.3	7.1	5.3	0.0	0.1	nt
C(=N\Nc1ncnc2nc[nH]c12)/c1cccs1	-0.6	43.3*	-6.3	50.9*	0.8	0.0	-13.5%
O=C(Nc1nnc(-c2cccs2)o1)c1ccco1	6.7	0.1	-3.4	51.1*	nt	0.1	-19.8%
C(=C\c1ccccc1)/C=N/Nc1nc(N2CCCCC2)nc(N2CCCCC2)n1	nt	nt	nt	-10.3	nt	nt	nt
O=C(CSc1ccc(-c2ccccn2)nn1)NCc1ccc(Cl)cc1	2.4	0.3	10.7	52.8*	-2.5	-0.1	69µM*
CCNC(=O)C(=O)N/N=C/c1cc([N+](=O)[O-])ccc1O	-4.4	-0.3	13.2	61.3*	-6.6	0.0	25µM*
COc1cccc(-c2ccc([C@H]3[C@@H](CO)N4C(=O)CN(C(=O)c5ccncc5)C[C@H]34)cc2)c1	nt	nt	-2.5	nt	1.3	0.5	nt
C[C@@H]1CN(C)C(=O)Cc2ccccc2O[C@@H]1CN(C)C(=O)OC(C)(C)C	-8.7	nt	nt	nt	nt	0.3	nt
O=C(c1cc(-c2ccccc2)on1)N1CCc2cccnc21	nt	nt	nt	nt	nt	nt	-7.9%[38 µM]
C[C@H]1CCCCO[C@H](CN(C)C(=O)Nc2ccc(F)cc2)[C@@H](C)CN([C@@H](C)CO)C(=O)c2cc(NS(=O)(=O)c3ccc(Cl)cc3)ccc2O1	-7.3	nt	nt	+	-49.7	0.1	-36.4%[38 µM]
COc1ccc(S(=O)(=O)Nc2ccc3c(c2)C(=O)N([C@H](C)CO)C[C@H](C)[C@H](CN(C)S(=O)(=O)c2ccc(C)cc2)O3)cc1	nt	-0.2	5.0	51.6*	-0.9	-0.1	-21.1%[38 µM]
O=[N+]([O-])c1ccc(NN=Cc2ccccc2O)nc1	nt	0.3	18.6	7.7	nt	1.6	nt
O=C1CN(S(=O)(=O)c2ccccc2)C[C@H]2[C@@H](c3ccc(C#Cc4ccccc4)cc3)[C@@H](CO)N12	nt	nt	16.9	nt	6.2	0.2	nt
COc1cc(/C=N/Nc2nn3cnnc3c3ccccc23)ccc1O	-10.0	nt	nt	50.0*	nt	nt	-30.0%
CN1C(=O)c2cc(NS(=O)(=O)c3ccccc3F)ccc2OC[C@@H]2O[C@H](CC(=O)NC3Cc4ccccc4C3)CC[C@H]21	-3.1	-0.1	0.9	-2.7	-4.2	0.0	nt
CCCNC(=O)N1CC2(C1)CN(C(=O)NC(C)C)[C@@H](CO)c1c2c2ccc(OC)cc2n1C	nt	nt	nt	nt	nt	0.1	nt
Cc1ccc(S(=O)(=O)Nc2cccc3c2O[C@@H](CN(C)C(=O)NC2CCCCC2)[C@@H](C)CN([C@H](C)CO)C3=O)cc1	nt	-0.1	5.4	0.9	6.1	-0.5	nt
CCOC(=O)C(=CNc1cccc(N)n1)C(=O)OCC	-4.5	nt	nt	-2.9	nt	nt	nt
O=C(O)CC(c1ccccc1)n1cccc1 (configuration not stated)	0.6	nt	nt	3.9	nt	nt	nt
SMILES	FN deposition inh	FGF22 binding	DENV2 CPE rescue	ARNT-TACC3 inh	SIRT5 inh	Xi reactivation	AlphaScreen ctr
C[C@@H]1CN([C@@H](C)CO)C(=O)c2c(c3ccccc3n2C)-c2ccccc2CO[C@@H]1CN(C)Cc1ccc(Oc2ccccc2)cc1	15.8	0.5	-16.7	nt	6.8	-0.3	nt
COc1cccc(NC(=O)N2CC(=O)N3[C@H](CO)[C@@H](c4ccc(Br)cc4)[C@@H]3C2)c1	nt	nt	-13.5	nt	1.8	0.1	nt
COC(=O)C(CC#Cc1ccc2c(c1)[C@]1(C(=O)N2)[C@H](c2ccc(OCCO)cc2)N2[C@H](c3ccccc3)[C@H](c3ccccc3)OC(=O)[C@H]2[C@@H]1C(=O)N1CCCCCCC1)C(=O)OC	nt	0.0	4.2	63.3*	2.2	nt	-33.8%[38 µM]
C[C@H](CO)N1C[C@H](C)[C@@H](CN(C)C(=O)Nc2ccc(C(F)(F)F)cc2)Oc2ncc(C3=CCCC3)cc2C1=O	7.9	0.0	-11.9	80.5*	5.2	0.0	-25.9%[38 µM]
Cc1cccnc1Nc1nc(-c2ccccn2)cs1	nt	nt	nt	68.6*	nt	nt	5.29µM*
CCCNC(=O)C[C@@H]1CC[C@@H]2[C@H](COC[C@@H](O)CN2Cc2ccccc2F)O1	3.8	0.0	-6.2	-7.8	-1.7	-0.1	nt
Cc1cccc(OCc2nc(-c3ccccn3)n[nH]2)c1	nt	nt	nt	67.4*	nt	nt	35µM*
